# Published values collected from several papers.
# Compare with care: the assays were run in different laboratories.
# Target: Sigma non-opioid intracellular receptor 1 (SIGMAR1, Homo sapiens, UniProt Q99720)
SMILES,effect on,technique,notes,Ki [nM]
CCCn1nc(C(=O)N2CCCCC2)c2c1CCC(N1CCN(c3ccc([N+](=O)[O-])cc3)CC1)C2 (stereo not drawn),ligand displacement,radioligand,,1590
CCN(CC)CCCC(C)Nc1ccnc2cc(Cl)ccc12 (stereo not drawn),ligand displacement,radioligand,,741
COc1ccccc1N1CCN(CCCCNC(=O)c2cc3cc(O)ccc3[nH]2)CC1,cell-free assay,,,> 10000
COc1ccc2ccn(CCCCN3Cc4cc(OC)c(OC)cc4C3)c2c1,ligand displacement,radioligand,cell membranes,70
COc1ccc2[nH]c(C(=O)NC/C=C/CN3CCN(c4ccccc4OC)CC3)cc2c1,cell-free assay,,,> 10000
COc1ccc2ccn(CCCCN3CCc4cc(OC)c(OC)cc4C3)c2c1,ligand displacement,radioligand,cell membranes,357
CCCn1nc(C(=O)N(C)C)c2c1CCC(NCc1ccc(Cl)cc1)C2 (stereo not drawn),ligand displacement,radioligand,,> 10000
CC(C)(C)Oc1cc(CCC(C)(C)N2Cc3ccc(S(C)(=O)=O)cc3C2)ccc1O,ligand displacement,radioligand,cell membranes,63
CCCn1nc(C(=O)N2CCCCC2)c2c1CCC(NCCN1CCCCC1)C2 (stereo not drawn),ligand displacement,radioligand,,> 10000
COc1cc2c(cc1OC)CN(CCCCn1ccc3c(OC)cccc31)CC2,ligand displacement,radioligand,cell membranes,259
COc1ccccc1N1CCN(CCCCNC(=O)c2cc3cc(OCCF)ccc3[nH]2)CC1,cell-free assay,,,> 10000
OCCCN1CC[C@@H]2C[C@H]1c1cc(-c3ccc(C(F)(F)F)cc3)ccc12,ligand displacement,radioligand,,167
